# LEDGF integ inh: blockers of LEDGF/p75-dependent integrase strand transfer – biochemical, TR-FRET, high throughput, primary screen. TR-FRET IN-LEDGF/p75 DNA integration, Eu/Cy5. inhibition, % at 3.7 µM. 0.64% of 370,000 active;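 active = inhibition above the screen-wide mean plus 3 SD, cut at about 13% in these data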;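 note: signal is the Cy5 over europium emission ratio at 671 and 618 nm; 0% = plate median of compound wells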
# MBD2 DNA inh: inhibitors of MBD2 binding to methylated DNA, primary screen, biochemical, TR-FRET, DNA-binding domain, human | Methyl-CpG-binding domain protein 2 (Homo sapiens), Q9UBB5 | inhibition, % at 4.4 µM | 0.31% of 370,000 active | MBD2 binding to methylated oligonucleotide; in the data active = inhibition above about 13%
# UHRF1 binding: UHRF1 methylated DNA binding inhibitors, primary screen, counter-screen for MBD2 inhibitor project, biochemical, TR-FRET, human UHRF1, single concentration; UHRF1 binding to methylated oligo; inhibition, % at 4.4 µM; 0.75% of 370,000 active; in the data active = inhibition above about 21%;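 note: UHRF1 SRA domain binding a hemimethylated CpG hairpin DNA probe; 0% = median of test compound wells and 100% = reference inhibitor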
# ARFGAP1 inh: inhibitors of rat ARFGAP1 GAP activity, primary screen, biochemical, fluorescence polarization, GDP tracer; 0.26% of 360,000 active; Arfgap1-stimulated ARF1 GTP hydrolysis, GDP FP detection; ADP-ribosylation factor GTPase-activating protein 1 (Rattus norvegicus), Q62848; inhibition, % at 16.5 µM;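 active = inhibition above a per-plate limit, mean inhibition of low control wells plus 3 SD, cut at about 25% in these data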;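 note: 0% = DMSO wells with enzyme and 100% = wells lacking Arfgap1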
# Target sequence (Q62848 1-136 limits assumed): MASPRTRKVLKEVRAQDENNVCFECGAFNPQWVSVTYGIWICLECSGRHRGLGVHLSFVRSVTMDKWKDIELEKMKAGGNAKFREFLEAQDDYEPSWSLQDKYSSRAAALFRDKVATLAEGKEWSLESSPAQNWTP
#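 Assay system: Rat Arfgap1 GAP domain (His6, aa 1-136), purified enzyme | Buffer or medium: HEPES 25 mM pH 7.5, NaCl 150 mM, MgCl2, DTT | Schedule: GTP hydrolysis reaction 2 h at 25 °C | Signal: FP of antibody-bound GDP Alexa 633 tracer, ex 620/em 688 nm | Measure: Percent inhibition of Arfgap1-stimulated GTP hydrolysis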
# ASAP1 GAP inh: inhibitors of human ASAP1 ArfGAP activity, primary screen, biochemical, fluorescence polarization | Arf-GAP with SH3 domain, ANK repeat and PH domain-containing protein 1 (Homo sapiens), … | ASAP1-stimulated ARF1 GTP hydrolysis, GDP FP detection | inhibition, % at 16.5 µM | 0.19% of 360,000 active; in the data active = inhibition above about 25%;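 note: 0% = vehicle with enzyme and substrate and 100% = no enzyme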
# TDP2 inh: human TDP2 enzyme inhibitors, primary screen, biochemical, epi absorbance, recombinant enzyme | Tyrosyl-DNA phosphodiesterase 2 (Homo sapiens), O95551 | T5PNP hydrolysis, p-nitrophenol absorbance 415 nm | inhibition, % at 12.8 µM | 0.34% of 370,000 active | AID 720702, 2013;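 active = inhibition above the mean of all tested compounds plus 3 SD, set per campaign, cut at about 25% in these data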;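 note: 0% = DMSO with enzyme and 100% = buffer with substrate but no TDP2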
# Target sequence (O95551 whole entry, looked up): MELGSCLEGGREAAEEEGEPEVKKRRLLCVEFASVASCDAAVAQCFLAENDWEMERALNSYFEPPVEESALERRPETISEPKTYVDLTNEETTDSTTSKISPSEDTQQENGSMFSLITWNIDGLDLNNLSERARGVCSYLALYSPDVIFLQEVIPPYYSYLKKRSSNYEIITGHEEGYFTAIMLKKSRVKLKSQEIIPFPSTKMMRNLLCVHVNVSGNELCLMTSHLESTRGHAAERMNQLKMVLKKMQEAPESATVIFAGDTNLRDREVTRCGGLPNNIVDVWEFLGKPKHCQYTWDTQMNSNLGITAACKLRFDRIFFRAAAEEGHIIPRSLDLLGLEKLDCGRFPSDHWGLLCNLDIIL
#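 Test system: human TDP2 enzyme; Input: 120 nM TDP2 per well; Buffer or medium: Mg2+-containing Tris-HCl buffer, pH 7.5; Reagent: 5 mM T5PNP; Dosing: 12.8 µM single point, 1% DMSO; Incubation: reaction 2 h, 37 °C; Detection: p-Nitrophenol epi absorbance; Read-out: % inhibition relative to enzyme-containing and enzyme-free wells; Replicates: single well per compound.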
# IN multimer up: HIV-1 IN multimer formation enhancers, counter-screen for LEDGF/p75 integration inhibitor project, biochemical, TR-FRET; TR-FRET HIV-1 integrase multimerization; shares compounds with LEDGF integ inh; 17% of 2,000 active; AID 1053131, 2014; activation, % at 7.7 µM; in the data active = activation above about 8.9%
# TRFRET interf: TR-FRET optical interference artefacts, confirmation, artefact control for LEDGF/p75-dependent integration inhibitor project, biochemical, HIV-1 IN multimerization; shares compounds with LEDGF integ inh; TR-FRET optical interference counterscreen; inhibition, % at 7.7 µM; 2,000 tested, under 10 active; AID 1053135, 2014;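 active = inhibition above the mean over all tested compounds plus 3 SD, which no compound reached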;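 note: 0% = integrase with antibodies and DMSO and 100% = antibodies without integrase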
# LEDGF integ conf: inhibitors of HIV-1 IN-LEDGF/p75 DNA integration, confirmation, biochemical, TR-FRET | TR-FRET LEDGF/p75-dependent HIV-1 integration | shares compounds with LEDGF integ inh | 36% of 2,000 active | inhibition, % at 3.7 µM | AID 1053136, 2014; in the data active = inhibition above about 14%
# The depositor's hits bear a star; / = not tested or not shown. In the library only some 2% were active in any assay of this set; here they are far more common.
SMILES,LEDGF integ inh,MBD2 DNA inh,UHRF1 binding,ARFGAP1 inh,ASAP1 GAP inh,TDP2 inh,IN multimer up,TRFRET interf,LEDGF integ conf
Cc1cc2nc3ccc(N(C)C)cc3nc2cc1N,31*,-2,2,-3,-1,-2,15*,-75,72*
C#CCNC(=O)C[C@@H]1C[C@@]2(C(=O)OCC)CCCC=C2N(Cc2ccccc2)C1=O,19*,4,-1,-1,-5,2,-2,12,-1
CS(=O)(=O)N1CCN(c2ccc(NC(=O)CSc3ccc(Cl)cc3)cc2)CC1,63*,-5,-1,0,-1,3,-2,8,-1
COc1ccc(CNC(=O)C2CCCN(c3nccc(C)n3)C2)cc1 (centres undefined),23*,-5,3,14,1,15,0,-1,1
Cc1ccc(S(=O)(=O)NCC2COc3ccccc3O2)cc1 (centres undefined),6,2,4,17,-3,-7,/,/,/
O=C(c1ccc(F)cc1)n1ccc2ccc(-c3ccc4ccn(Cc5ccccc5)c4c3)cc21,0,1,0,/,/,9,/,/,/
Cc1cnc(C=NNC(N)=S)c2cccc(N)c12,17*,-4,11,-7,4,15,20*,-99,61*
Cc1ccc(-c2n[nH]c(=S)n2/N=C/c2cccs2)cc1,-8,5,2,-14,-7,-12,/,/,/
COCC1CN(CCc2ccc(F)cc2)S(=O)(=O)c2c(F)cccc2O1 (centres undefined),18*,2,-1,7,-2,-3,1,-2,0
CN(CCc1ccccn1)C(=O)c1ccc2c(c1)ncn2C1CCCCC1,0,0,7,/,/,9,/,/,/
CC(=O)NC1CCCc2c1cnn2-c1ccc(C(C)(C)C)cc1 (centres undefined),-7,0,1,2,-5,-1,/,/,/
N=C1/C(=C\c2coc3ccccc3c2=O)C(=O)N=C2SC=CN12,15*,-6,-13,-2,8,-15,3,-15,26*
Cc1ccc(-n2nc3c(c2NC(=O)c2ccc(Br)o2)CSC3)c(C)c1,15*,-2,-2,-7,-1,-3,0,-1,49*
O=[N+]([O-])c1cc(C(F)(F)F)ccc1NCCc1c[nH]c2ccccc12,-3,-1,-2,10,-1,-9,/,/,/
CC(O)CCC(=O)NNC1CC(=O)N(c2ccccc2)C1=O (centres undefined),2,-2,-1,12,2,-2,/,/,/
Cc1ccc(N2C(=O)[C@@H]3[C@H](C2=O)C2c4ccccc4C=CN2[C@@H]3C(=O)c2ccco2)cc1 (some centres undefined),13*,2,-9,3,26*,14,1,-5,25*
O=C(N/N=C/C(Br)=C/c1ccccc1)c1ccncc1,6,-2,0,3,-10,-12,/,/,/
NC(=O)C1CCN(c2oc(/C=C/c3ccc(F)cc3)nc2S(=O)(=O)c2ccccc2)CC1,-2,5,2,12,4,3,/,/,/
COC(=O)[C@H](CC(C)C)N(CCc1cn(Cc2ccc(C)cc2)nn1)S(=O)(=O)c1ccccc1Br,3,1,3,/,/,-5,/,/,/
Cc1cc(Nc2nc3ccccc3[nH]c2=O)n(-c2ccccc2)n1,3,1,3,-9,9,-6,/,/,/
COc1cc([N+](=O)[O-])c(OC)cc1Nc1ccccc1C(=O)O,-2,-9,16,-9,7,4,/,/,/
S=c1[nH]nc(-c2ccccc2)n1/N=C/C=C/c1ccco1,14*,0,2,4,14,3,1,-5,16*
CCOc1ccc(Cl)cc1S(=O)(=O)NCc1cccnc1,-1,-1,0,4,-8,5,/,/,/
CCCc1nc2c(C)cc(Br)cn2c1Cc1ccsc1,0,2,10,-5,6,11,/,/,/
C#CCCN([C@@H](CC(C)C)C(=O)OC)S(=O)(=O)c1ccc(F)cc1Br,5,-2,2,/,/,0,/,/,/
SMILES,LEDGF integ inh,MBD2 DNA inh,UHRF1 binding,ARFGAP1 inh,ASAP1 GAP inh,TDP2 inh,IN multimer up,TRFRET interf,LEDGF integ conf
O=C(Cc1cnn(-c2ccccc2)c1)c1ccc(O)c(O)c1O,22*,4,5,-5,10,-7,10*,-36,18*
CCOc1ccc(Nc2ccc(N)c(S(=O)(=O)O)c2)cc1,38*,0,17,-17,10,-5,14*,-69,19*
CC1(C)Oc2cc(N)c([N+](=O)[O-])cc2O1,45*,-9,23*,11,3,5,0,-1,-6
CCN(CC)c1ccc(N=Cc2ccc([N+](=O)[O-])o2)cc1,41*,10,25*,-25,-31,-2,7,-36,18*
C[C@H]1[C@@H](NCc2cccs2)CC[C@@]23CCCN2C(=O)CCC[C@@H]13,8,3,-3,/,/,6,/,/,/
Cc1ccc(N2CCN(/N=C\c3cccnc3)CC2)cc1,-3,-6,-2,/,/,5,/,/,/
Oc1ccccc1/C=N/c1c(-c2ccco2)nc2ccccn12,20*,-8,4,2,-16,6,3,-13,4
COc1ccc(C(=O)N2CCN(Cc3ccccc3C)CC2)cc1OC,2,5,4,5,-5,1,/,/,/
CCOc1ccc(-n2c(SCC(=O)Nc3ccccc3-c3ccccc3)nnc2-c2ccccc2)cc1,-1,-6,0,/,/,-7,/,/,/
COc1ccc(-c2cc(C(=O)N/N=C/C(C)=C\c3ccco3)[nH]n2)cc1,-2,4,2,/,/,-5,/,/,/
COC(=O)c1ccc(NC(=S)N2CCN(Cc3ccccc3Cl)CC2)cc1,76*,0,1,6,-6,-10,0,-1,-10

# Compound activity deposited in PubChem BioAssay by The Scripps Research Institute Molecular Screening Center.
